Experimental data of several laboratories.
Compare with care: the assays were run in different laboratories.
Target: Mitogen-activated protein kinase 11 (MAPK11, Homo sapiens, UniProt Q15759)

Compound | observed | technique | concentration | remaining binding
CN(C)CC#Cc1ccc(OCCCc2sc(N3CCc4cccc(C(=O)Nc5nc6ccccc6s5)c4C3)nc2C(=O)O)c(F)c1 | cell-free assay | competition with immobilised ligand | 1 µM | 100%
C[C@@H]1CCN(c2nccc(-c3cnn4ncccc34)n2)C1 | binding | competition with immobilised ligand | 1 µM | 100%
c1cncc(-c2cccc(Nc3nccc(NC4CCCCC4)n3)c2)c1 | binding | competition with immobilised ligand | 10 µM | 89%
O=C(c1ccc(Nc2nccc(-c3cc4ccccc4s3)n2)cc1)N1CCC(N2CCCC2)CC1 | binding | competition with immobilised ligand | 1 µM | 95%
CN(c1nccc(-c2cnn3ncccc23)n1)C1CC1 | binding |  | 1 µM | 89%
O=C(NCCCN1CCOCC1)c1ccc(Nc2ncc(Cl)c(-c3ccc(Cl)s3)n2)cc1 | binding | competition with immobilised ligand | 1 µM | 98%
C[C@@H]1CN(c2ccc3ncc(-c4ccc5[nH]nc(C6CC6)c5c4)n3n2)C[C@H](C)O1 | binding | competition with immobilised ligand | 0.5 µM | 100%
CCS(=O)(=O)c1cc2cc(C[C@@](O)(CC(C)(C)c3ccc(F)cc3C(N)=O)C(F)(F)F)[nH]c2cn1 | cell-free assay | competition with immobilised ligand | 1 µM | 100%
N#Cc1ccccc1CSc1nnc2c(n1)[nH]c1ccccc12 | binding | competition with immobilised ligand | 10 µM | 94%
CN(C)c1ncc(F)c(-c2cnn3ncccc23)n1 | binding | competition with immobilised ligand | 1 µM | 100%
CN(C)c1ncnc(-c2ccc3nc(Nc4cc(CN5CCN(C(=O)CC(F)(F)F)CC5)ccn4)[nH]c3c2)c1Cl | cell-free assay | competition with immobilised ligand | 1 µM | 97%
COc1cnc(Nc2cccc(S(N)(=O)=O)c2)nc1N1CCN(c2ccccc2)CC1 | binding | competition with immobilised ligand | 1 µM | 100%
O=C(c1ccc(Nc2ncc(Cl)c(-c3ccc(Cl)s3)n2)cc1)N1CCC(N2CCCC2)CC1 | binding | competition with immobilised ligand | 1 µM | 73%
N[C@@H]1CCN(c2nccc(-c3cnn4ncccc34)n2)C1 | binding | competition with immobilised ligand | 1 µM | 100%
CSc1cccnc1N1CCN(Cc2nc3ccccc3[nH]2)CC1 | cell-free assay | competition with immobilised ligand | 1 µM | 100%
Cc1cnn2ncc(-c3ccnc(N(C)C)n3)c2c1 | binding | competition with immobilised ligand | 1 µM | 100%
CC(=O)N1CCC(c2ccc(C(=O)NC3=NCCN3)cc2C(F)(F)F)CC1 | cell-free assay | competition with immobilised ligand | 1 µM | 98%
O=C(Nc1c[nH]nc1C(=O)NC1CCNCC1)c1cc(F)cc(F)c1 | binding | competition with immobilised ligand | 1 µM | 97%
O=C(N[C@H]1CCCCC/C=C\C2C[C@@]2(C(=O)O)NC(=O)[C@@H]2C[C@@H](Oc3ccncc3)CN2C1=O)OC1CCCC1 (stereo partly shown) | binding | competition with immobilised ligand | 1 µM | 100%
COc1cnc(Nc2cccc(S(N)(=O)=O)c2)nc1N1CCN(c2ccccc2)C(=O)C1 | binding | competition with immobilised ligand | 1 µM | 100%
COc1cc(-c2cn(C3CCc4ccccc4N(CC(F)(F)F)C3=O)nn2)ccc1-n1ccc(C)n1 (stereo not shown) | cell-free assay | competition with immobilised ligand | 1 µM | 82%
CC(C)(C)c1ccc(-c2nc(CBr)nn2-c2cccc(O)c2)cc1 | cell-free assay | competition with immobilised ligand | 10 µM | 99%
